Data as given in ChEMBL document CHEMBL3593206, “SAR Studies of Exosite-Binding Substrate-Selective Inhibitors of A Disintegrin And Metalloprotease 17 (ADAM17) and Application as Selective in Vitro Probes” (J Med Chem, 2015).
Active and inactive are the calls of the source. The rule behind the calls is not given here.

Experiments:
[1] = target: Matrix metalloproteinase-14 (Homo sapiens, UniProt P50281); assay: Inhibition of MMP14 (unknown origin) using Mca-KLPGL-Dnp-AR as substrate preincubated for 30 mins followed by substrate addition measured after 1 hr by fluorescence assay
Summary of the method: (§1)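 Inhibitor as 10-point 1:3 dilutions from 300 μM, 30 min at RT. Substrate added from a 30 μM 3× solution. Single fluorescence read (ex 324/em 393 nm) after 1 h at RT.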

[2] = target: T1, Matrix metalloproteinase-9 (Homo sapiens, UniProt P14780); assay: Inhibition of MMP9 (unknown origin) using Mca-KLPGL-Dnp-AR as substrate preincubated for 30 mins followed by substrate addition measured after 1 hr by fluorescence assay; summary of the method: as §1
[3] = target: T2, 72 kDa type IV collagenase (Homo sapiens, UniProt P08253); assay: Inhibition of MMP2 (unknown origin) using Mca-KLPGL-Dnp-AR as substrate at 100 uM preincubated for 30 mins followed by substrate addition measured after 1 hr by fluorescence assay relative to control; summary of the method: as §1
Target sequence in this assay (P08253 110-660 limits assumed): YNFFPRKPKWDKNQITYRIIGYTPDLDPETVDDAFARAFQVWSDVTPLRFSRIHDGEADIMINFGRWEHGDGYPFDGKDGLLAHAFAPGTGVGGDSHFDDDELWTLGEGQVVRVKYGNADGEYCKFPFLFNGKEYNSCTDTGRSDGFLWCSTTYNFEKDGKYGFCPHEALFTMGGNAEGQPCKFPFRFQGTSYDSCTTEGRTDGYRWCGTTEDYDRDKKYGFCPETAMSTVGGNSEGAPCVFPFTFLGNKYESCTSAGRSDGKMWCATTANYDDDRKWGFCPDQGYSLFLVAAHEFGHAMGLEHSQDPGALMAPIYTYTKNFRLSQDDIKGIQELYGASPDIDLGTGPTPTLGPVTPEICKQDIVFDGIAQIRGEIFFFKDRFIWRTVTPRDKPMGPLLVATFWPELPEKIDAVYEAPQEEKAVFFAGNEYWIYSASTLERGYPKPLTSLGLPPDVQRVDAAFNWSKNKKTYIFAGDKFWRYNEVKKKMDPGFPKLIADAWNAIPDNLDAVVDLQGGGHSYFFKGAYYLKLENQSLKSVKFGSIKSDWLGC

[4] = target: T1, Matrix metalloproteinase-9; assay: Inhibition of MMP9 (unknown origin) using Mca-KLPGL-Dnp-AR as substrate at 100 uM preincubated for 30 mins followed by substrate addition measured after 1 hr by fluorescence assay relative to control; summary of the method: as §1
Neutrophil collagenase [5] = target: T3, Neutrophil collagenase (Homo sapiens, UniProt P22894); assay: Inhibition of MMP8 (unknown origin) using Mca-KLPGL-Dnp-AR as substrate at 100 uM preincubated for 30 mins followed by substrate addition measured after 1 hr by fluorescence assay relative to control; summary of the method: as §1
Target sequence in this assay (P22894 101-467 limits assumed): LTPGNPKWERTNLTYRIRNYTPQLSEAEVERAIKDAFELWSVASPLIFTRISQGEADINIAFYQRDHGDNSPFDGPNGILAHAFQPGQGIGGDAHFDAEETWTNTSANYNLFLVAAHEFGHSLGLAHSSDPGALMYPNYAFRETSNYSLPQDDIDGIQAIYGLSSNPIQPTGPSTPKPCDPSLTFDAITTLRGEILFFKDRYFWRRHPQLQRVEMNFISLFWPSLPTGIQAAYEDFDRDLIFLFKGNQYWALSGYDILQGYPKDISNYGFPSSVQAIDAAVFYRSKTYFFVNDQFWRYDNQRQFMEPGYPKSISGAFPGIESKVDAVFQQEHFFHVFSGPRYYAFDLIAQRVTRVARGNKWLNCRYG

[6] = target: T2, 72 kDa type IV collagenase; assay: Inhibition of MMP2 (unknown origin) using Mca-KLPGL-Dnp-AR as substrate preincubated for 30 mins followed by substrate addition measured after 1 hr by fluorescence assay; summary of the method: as §1
Target sequence in this assay (P08253 whole entry): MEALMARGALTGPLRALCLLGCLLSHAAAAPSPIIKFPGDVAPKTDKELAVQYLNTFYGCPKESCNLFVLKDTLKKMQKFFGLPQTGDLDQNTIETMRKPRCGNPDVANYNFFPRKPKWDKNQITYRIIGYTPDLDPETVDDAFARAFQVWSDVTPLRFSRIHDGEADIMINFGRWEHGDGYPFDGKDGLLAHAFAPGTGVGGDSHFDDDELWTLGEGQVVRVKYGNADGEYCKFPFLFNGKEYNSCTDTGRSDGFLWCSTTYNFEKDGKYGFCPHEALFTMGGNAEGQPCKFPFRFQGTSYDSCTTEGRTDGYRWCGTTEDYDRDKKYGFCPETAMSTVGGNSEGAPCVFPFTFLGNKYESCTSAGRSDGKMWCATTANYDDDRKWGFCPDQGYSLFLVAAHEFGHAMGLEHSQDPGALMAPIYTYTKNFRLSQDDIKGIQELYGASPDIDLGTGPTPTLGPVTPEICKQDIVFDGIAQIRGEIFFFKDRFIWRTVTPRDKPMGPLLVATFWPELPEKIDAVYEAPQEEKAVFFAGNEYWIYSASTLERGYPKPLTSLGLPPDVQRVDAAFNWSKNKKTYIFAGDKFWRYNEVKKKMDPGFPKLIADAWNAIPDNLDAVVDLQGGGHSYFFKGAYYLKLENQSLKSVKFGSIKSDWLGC

Neutrophil collagenase [7] = target: T3, Neutrophil collagenase; assay: Inhibition of MMP8 (unknown origin) using Mca-KLPGL-Dnp-AR as substrate preincubated for 30 mins followed by substrate addition measured after 1 hr by fluorescence assay; summary of the method: as §1
Target sequence in this assay (P22894 whole entry): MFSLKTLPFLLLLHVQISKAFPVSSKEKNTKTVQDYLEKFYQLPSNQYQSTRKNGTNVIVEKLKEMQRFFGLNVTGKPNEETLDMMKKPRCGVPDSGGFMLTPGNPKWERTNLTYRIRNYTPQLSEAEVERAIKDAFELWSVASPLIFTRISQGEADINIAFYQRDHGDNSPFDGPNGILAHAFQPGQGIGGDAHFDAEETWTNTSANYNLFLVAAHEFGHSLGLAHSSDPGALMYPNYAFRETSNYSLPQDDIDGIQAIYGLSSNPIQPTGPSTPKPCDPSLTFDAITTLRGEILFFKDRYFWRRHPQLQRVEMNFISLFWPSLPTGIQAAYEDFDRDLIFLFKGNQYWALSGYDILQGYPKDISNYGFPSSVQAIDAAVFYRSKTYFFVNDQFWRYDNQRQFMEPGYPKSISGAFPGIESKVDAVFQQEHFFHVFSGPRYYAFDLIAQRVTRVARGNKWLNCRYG

MDA-MB-231 = assay: Cytotoxicity against human MDA-MB-231 cells assessed as inhibition of cell viability up to 33 uM after 72 hrs by CellTiter-Glo assay; type: cell-based; settings: mda-mb-231, 72 h
HepG2 = assay: Cytotoxicity against human HepG2 cells assessed as inhibition of cell viability up to 33 uM after 72 hrs by CellTiter-Glo assay; type: cell-based; settings: hepg2, 72 h
[8] = target: T4, Disintegrin and metalloproteinase domain-containing protein 17 (Homo sapiens, UniProt P78536); assay: Inhibition of ADAM17 in human EAhy926 cells assessed as inhibition of neprilysin shedding at 15 uM relative to control; type: cell-based
A549 [9] = assay: Potentiation of etoposide-mediated inhibition of human A549 cell viability at 40 uM incubated for 1 hr followed by etoposide addition measured after 72 hrs by CellTiter-Glo assay; type: functional, cell-based
Summary of the method: (§2)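 A549 cells (1250 per well) in serum-free F12 were pretreated 1 h at 37 °C with 40 μM final test compound. Gefitinib, etoposide or doxorubicin was then added as 10-point 1:3 dilutions from 300 μM. After 72 h, viability was read by CellTiter-Glo luminescence and scaled between 100 μM gefitinib (0%) and 1% DMSO (100%).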

[10] = target: T4, Disintegrin and metalloproteinase domain-containing protein 17; assay: Inhibition of ADAM17 in HTSMC assessed as inhibition of DDR1 shedding at 10 to 40 uM by immunoblot analysis relative to control
[11] = target: T4, Disintegrin and metalloproteinase domain-containing protein 17; assay: Inhibition of ADAM17 in human HT1080 cells assessed as inhibition of cell invasion after 5 to 24 hrs by Transwell assay; type: cell-based; settings: HT-1080
ADAM17 (Homo sapiens) [12] = assay: Inhibition of ADAM17 in HCC1806 cells assessed as inhibition of DDR1 shedding at 10 to 40 uM by immunoblot analysis relative to control
[13] = target: T4, Disintegrin and metalloproteinase domain-containing protein 17; assay: Inhibition of ADAM17 in human SK-MEL-28 cells assessed as inhibition of notch shedding at 25 uM relative to control; type: cell-based
ADAM17 (Homo sapiens) [14] = assay: Inhibition of ADAM17 in HCC1806 cells assessed as inhibition of DDR1 shedding by immunoblot analysis
[15] = target: T4, Disintegrin and metalloproteinase domain-containing protein 17; assay: Inhibition of ADAM17 in human THP1 cells assessed as inhibition of LPS-stimulated TNFalpha cleavage after 1 hr by AlphaScreen assay; type: cell-based, THP-1
Summary of the method: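 THP-1 cells grown in RPMI 1640 with 10% FBS and 0.05 mM 2-mercaptoethanol; 3000 cells per well. Compound given in 3% DMSO for 1 h, then LPS added (1 μg/mL final) and cells incubated overnight at 37 °C. TNFα detected by AlphaScreen using anti-TNFα acceptor beads and streptavidin donor beads, each step 1 h in the dark at RT.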

[16] = target: T4, Disintegrin and metalloproteinase domain-containing protein 17; assay: Inhibition of ADAM17 in HTSMC assessed as inhibition of DDR1 shedding by immunoblot analysis
A549 [17] = assay: Potentiation of doxorubicin-mediated inhibition of human A549 cell viability at 40 uM incubated for 1 hr followed by doxorubicin addition measured after 72 hrs by CellTiter-Glo assay; type: functional, cell-based; summary of the method: as §2

T1 sequence (P14780 whole entry): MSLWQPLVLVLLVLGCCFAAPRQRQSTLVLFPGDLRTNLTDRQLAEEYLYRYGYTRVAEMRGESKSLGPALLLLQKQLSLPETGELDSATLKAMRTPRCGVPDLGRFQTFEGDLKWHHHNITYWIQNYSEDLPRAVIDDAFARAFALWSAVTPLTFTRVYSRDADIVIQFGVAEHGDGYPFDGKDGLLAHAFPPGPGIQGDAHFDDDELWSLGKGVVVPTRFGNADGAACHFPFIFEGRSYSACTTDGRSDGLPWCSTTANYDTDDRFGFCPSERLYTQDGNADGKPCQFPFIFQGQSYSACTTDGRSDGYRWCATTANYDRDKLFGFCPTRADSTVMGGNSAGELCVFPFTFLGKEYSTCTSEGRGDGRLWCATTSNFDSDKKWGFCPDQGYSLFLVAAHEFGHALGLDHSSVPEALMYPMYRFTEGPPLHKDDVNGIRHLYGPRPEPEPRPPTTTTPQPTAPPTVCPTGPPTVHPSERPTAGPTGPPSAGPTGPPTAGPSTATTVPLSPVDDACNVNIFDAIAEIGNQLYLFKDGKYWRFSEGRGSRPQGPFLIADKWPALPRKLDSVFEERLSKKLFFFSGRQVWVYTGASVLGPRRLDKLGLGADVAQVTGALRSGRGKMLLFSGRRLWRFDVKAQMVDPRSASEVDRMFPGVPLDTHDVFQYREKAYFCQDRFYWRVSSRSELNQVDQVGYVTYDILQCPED
T4 sequence (P78536 whole entry, the tested form may be a part): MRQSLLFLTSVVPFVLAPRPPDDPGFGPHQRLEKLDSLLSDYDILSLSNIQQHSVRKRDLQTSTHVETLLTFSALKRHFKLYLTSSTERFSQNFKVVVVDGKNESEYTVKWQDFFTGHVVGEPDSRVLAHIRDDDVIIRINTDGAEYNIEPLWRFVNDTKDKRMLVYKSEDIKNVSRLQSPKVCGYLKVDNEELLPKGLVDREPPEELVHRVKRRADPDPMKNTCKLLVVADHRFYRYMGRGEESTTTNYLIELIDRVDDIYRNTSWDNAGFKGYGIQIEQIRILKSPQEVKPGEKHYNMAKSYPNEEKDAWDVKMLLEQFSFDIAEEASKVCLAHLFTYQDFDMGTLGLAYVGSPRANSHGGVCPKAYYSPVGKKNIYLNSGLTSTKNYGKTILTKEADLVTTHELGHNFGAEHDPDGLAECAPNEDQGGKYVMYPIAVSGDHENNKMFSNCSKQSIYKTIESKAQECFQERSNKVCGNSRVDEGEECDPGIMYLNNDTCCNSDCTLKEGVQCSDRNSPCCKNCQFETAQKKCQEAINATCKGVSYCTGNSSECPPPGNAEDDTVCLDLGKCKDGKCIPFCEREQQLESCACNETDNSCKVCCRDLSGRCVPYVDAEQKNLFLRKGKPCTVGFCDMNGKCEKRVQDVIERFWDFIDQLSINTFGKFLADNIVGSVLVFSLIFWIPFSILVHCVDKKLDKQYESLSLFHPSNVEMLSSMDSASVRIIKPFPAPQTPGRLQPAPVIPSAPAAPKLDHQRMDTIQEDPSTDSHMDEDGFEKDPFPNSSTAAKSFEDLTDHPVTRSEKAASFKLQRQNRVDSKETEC

IC50 [1]	IC50 [2]	inhibition [3]	inhibition [4]	inhibition (Neutrophil collagenase [5])	IC50 [6]	IC50 (Neutrophil collagenase [7])	inhibition [8]	inhibition [10]	inhibition [11]	inhibition (ADAM17 (Homo sapiens) [12])	inhibition [13]	inhibition (ADAM17 (Homo sapiens) [14])	IC50 [15]	inhibition [16]	Structure (SMILES)	Activity (MDA-MB-231)	Activity (HepG2)	Activity (A549 [9])	Activity (A549 [17])
> 100 µM	> 100 µM	0%	0%	0%	> 100 µM	> 100 µM	–	–	–	–	–	–	–	–	CCCC[C@H]1CN([C@@H](Cc2ccc(O)cc2)CN2CCC[C@H]2CN2C(=O)C(=O)NC[C@H]2Cc2ccc3ccccc3c2)C(=O)C(=O)N1CCC12CC3CC(CC(C3)C1)C2	–	–	–	–
> 100 µM	> 100 µM	0%	13%	28%	> 100 µM	> 100 µM	62%	–	–	–	–	–	–	–	O=C1NC[C@H](Cc2ccccc2)N(C[C@@H]2CCCN2C[C@@H](CC2CCCCC2)N2C[C@H](Cc3ccc(O)cc3)N(CCc3ccccc3)C(=O)C2=O)C1=O	Non-toxic	Non-toxic	–	–
> 100 µM	–	–	–	13%	–	> 100 µM	–	59%	Dose-dependent effect	59%	0%	Dose-dependent effect	100 µM	Dose-dependent effect	O=C1NC[C@@H](Cc2ccc(O)cc2)N(C[C@@H]2CCCN2C[C@@H](Cc2ccc3ccccc3c2)N2CC(Cc3ccc(O)cc3)N(CCC34CC5CC(CC(C5)C3)C4)C(=O)C2=O)C1=O (single isomer, unassigned)	Non-toxic	Non-toxic	inactive	inactive
